AF4-AF9 inh: inhibitors of AF4 peptide binding to AF9, primary screen, biochemical, AlphaScreen, biotin-AF4 peptide, FLAG-AF9, single point; inhibition, % at 10 µM; Protein AF-9 (Homo sapiens), P42568; 350,000 compounds, 0.47% hits;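 active means every replicate reaching a set inhibition limit, whatever the replicate mean, cut at about 25% in these data; inconclusive means mean inhibition reaches that limit but some replicates miss it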;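 further: 0% = plate neutral control median and 100% = total signal loss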
Target sequence (P42568 whole entry, looked up): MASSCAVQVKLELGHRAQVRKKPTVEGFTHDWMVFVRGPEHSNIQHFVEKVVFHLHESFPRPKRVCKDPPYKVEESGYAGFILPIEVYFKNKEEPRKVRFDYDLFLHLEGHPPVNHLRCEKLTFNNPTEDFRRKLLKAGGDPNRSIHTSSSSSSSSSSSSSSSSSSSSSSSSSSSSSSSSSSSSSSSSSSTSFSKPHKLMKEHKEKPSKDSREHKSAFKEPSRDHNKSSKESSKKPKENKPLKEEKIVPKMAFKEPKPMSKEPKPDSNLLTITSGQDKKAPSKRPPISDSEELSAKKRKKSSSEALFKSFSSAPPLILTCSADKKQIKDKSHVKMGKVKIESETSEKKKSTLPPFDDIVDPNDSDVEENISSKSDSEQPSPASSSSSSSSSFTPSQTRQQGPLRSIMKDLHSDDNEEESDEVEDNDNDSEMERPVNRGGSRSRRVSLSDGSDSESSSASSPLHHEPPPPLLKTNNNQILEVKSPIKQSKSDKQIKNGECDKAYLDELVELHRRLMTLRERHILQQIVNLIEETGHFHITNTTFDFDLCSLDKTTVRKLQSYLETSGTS
RAD52 inh: RAD52 DNA annealing inhibitors, primary screen, biochemical, FRET, single point, set 2 | DNA repair protein RAD52 homolog (Homo sapiens), P43351 | recombinant RAD52 DNA annealing, FRET fluorescence | inhibition, % at 18.7 µM | 360,000 compounds, 0.46% hits;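 active means every replicate showing at least 50% inhibition; inconclusive means mean inhibition at least 50% but not in every replicate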
Ecoli rRNA inh: reduced GFP signal of wild-type E. coli, primary screen, bacterial rRNA inhibitor project, GFP/RFP fluorescence, OD600, single point. 350,000 compounds, 1.6% hits. E. coli WT GFP vs humanized-ribosome RFP mutants, 24 h; hits give low values; DMSO median 0, no signal -100. GFP signal change (wild-type ribosome), % (test concentration not listed). AID 720706, 2013;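 active means significant combined selectivity score with lowered wild-type GFP, culture density cut under 30%, mutant RFP and density less affected; inactive means any of these conditions unmet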
RAD54 inh: inhibitors of human RAD54 branch migration, primary screen, biochemical, fluorescence, single point; inhibition, % at 10.4 µM; RAD54 Holliday junction branch migration, FAM/BHQ fluorescence; DNA repair and recombination protein RAD54-like (Homo sapiens), Q92698; AID 602329, 2012; 360,000 compounds, 0.14% hits;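 active means mean normalized replicate activity at least 40 and at least half of replicates scoring 40 or more; inconclusive means only one of the two criteria met; inactive means mean below 40 and under half of replicates reaching 40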;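 further: 0% = median of neutral control wells and 100% = median of positive control wells; inhibitors cause a drop in the FAM fluorescence signal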
E-sel inducer: E-selectin induction in HUVECs, primary screen, imaging, HUVEC, immunofluorescence imaging, single point; P16581; normalized: neutral wells 0, TNF-alpha wells 100; activation, % at 7.58 µM; 260,000 compounds, 0.37% hits; AID 686992, 2013;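 active means mean E-selectin-positive cell signal at least 10% of the positive control, reached in at least 60% of replicates, without over 20% cell loss; inconclusive means no rule given, readout overlaps actives, possibly toxicity-flagged; inactive means the rest, including those meeting only one limit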
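material = human umbilical vein endothelial cells (HUVEC), E-selectin induction | quantity = 3,000 cells/well | medium = EGM-2 growth medium on 0.1% gelatin-coated wells | technique = immunofluorescence imaging | read-out basis = % PE-positive cells | control set = TNF-alpha positive control, DMSO neutral control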
INS-1E GSIS act: GLuc luminescence reporter in INS-1E cells, primary screen for activators of glucose-dependent secretion of insulin; AID 743287, 2014; INS-1E GLuc reporter insulin secretion, 2-3 h; activation, % at 16.6 µM; 370,000 compounds, 0.61% hits;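 active means lowest replicate activation of at least 40%, so every replicate reaches that level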;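 further: 0% = median of neutral control wells and 100% = median of IBMX positive control wells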
An asterisk follows results filed as active; ? = inconclusive; nt = no result shown. In the library only some 2.6% were active in any assay of this set; here they are far more common.

SMILES	AF4-AF9 inh	RAD52 inh	Ecoli rRNA inh	RAD54 inh	E-sel inducer	INS-1E GSIS act
CN(CCc1ccccc1)C(=O)c1ccc(NC(=O)Cc2ccc(NC(=O)C3CCN(C(=O)C4CC4)CC3)cc2)cc1	?	-3	0	5	0	1
NC(N)=NN=C1c2ccccc2-c2ccccc21	13	43	-8	82*	0	-26
CCOC(=O)c1cnc2ccc(OC)cc2c1Nc1ccc2c(c1)OCCO2	nt	nt	nt	9	nt	nt
O=c1c([N+](=O)[O-])c(N2CCOCC2)c2ccccc2n1Cc1ccccc1	5	-17	-18	nt	-3	21
CC(=O)Nc1nnc(-c2ccc(Cl)s2)o1	45*	-11	12	-10	0	8
COc1ccc(S(=O)(=O)N(C)C[C@@H]2OCCCC[C@H](C)Oc3ccc(NS(=O)(=O)c4c(C)noc4C)cc3C(=O)N([C@H](C)CO)C[C@@H]2C)cc1	0	-4	0	-1	0	-10
C/C(=N\NC(=O)c1cc(-c2ccc(C)s2)[nH]n1)c1ccco1	4	-37	-35*	nt	0	29
O=C(Cc1ccc(Br)cc1)Nc1cccc(S(=O)(=O)N2CCOCC2)c1	2	0	-30*	2	nt	-34
COc1cc2[nH]c(-c3ccc(C)cc3)cc(=O)c2cc1OC	4	-9	7	0	1	57*
C[C@@H]1CN([C@@H](C)CO)C(=O)c2cccc(NC(=O)NC3CCCCC3)c2O[C@@H]1CN(C)Cc1ccncc1	-1	6	1	-7	-15	7
ONC(=Nc1ccccc1Cl)c1c(F)cccc1F	4	-11	-37*	nt	nt	2
C[C@H](CO)N1C[C@H](C)[C@@H](CN(C)C(=O)Nc2ccc(F)cc2)Oc2ccc(NS(=O)(=O)c3cccs3)cc2CC1=O	0	2	3	5	0	-10
CCOC(=O)c1ccc2ncc(C(=O)OCC)c(NCCCN3CCOCC3)c2c1	nt	nt	nt	34	nt	nt
O=C1C(=Cc2cccs2)Oc2ccccc21	10	-7	-19*	-3	0	nt
CCN1CCN(c2ccc(S(=O)(=O)N3CCCCC3)cc2NC(=O)/C=C/c2cccc(OC)c2OC)CC1	21	5	-20*	-4	0	-35
C[C@@H]1CN([C@@H](C)CO)C(=O)Cc2cc(NC(=O)C3CC3)ccc2O[C@H]1CN(C)CC1CCCCC1	3	7	3	2	0	9
CC(C)Oc1cccc(C(=O)C2CCCN(C(=O)c3cc(C(F)(F)F)[nH]n3)C2)c1 (centres undefined)	-2	-8	-29*	-2	nt	-36
CN1CCN(C(=O)C[C@H]2CC[C@@H]3[C@@H](COc4ccc(NC(=O)C5CCCC5)cc4C(=O)N3C)O2)CC1	47*	2	6	nt	0	4
COc1ccc2c(-c3ccccc3)cc(SCC(=O)N(C)C)nc2c1	-1	-285	-49*	nt	4	-37
C[C@H]1CN([C@@H](C)CO)S(=O)(=O)c2ccc(-c3cccc(C#N)c3)cc2O[C@H]1CN(C)C(=O)c1ccncc1	-3	21	-4	4	0	14
Cc1nn(-c2cc(C(F)(F)F)ccc2Cl)c2nc(C(Cl)(Cl)Cl)[nH]c(=O)c12	1	0	-15*	nt	12	-26
CN(C)CCCNC(=O)C[C@@H]1CC[C@H]2[C@@H](COc3ccc(NC(=O)c4ccccc4F)cc3C(=O)N2C)O1	-2	1	3	5	22	5

Screens (PubChem BioAssay)
